From ChEMBL document CHEMBL1145158, “Selective substrate-based inhibitors of mammalian dimethylarginine dimethylaminohydrolase” (J Med Chem, 2005)

Assays:
[1] = Inhibition of [14C]-L-NMMA (1 umol/L) binding to dimethylarginine dimethylaminohydrolase of rat kidney homogenate
Summary of the method: (§1)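 Rat kidney homogenized in PBS with PMSF 1 mM and leupeptin, pepstatin, chymostatin (5 µg/mL each), then spun; high-speed supernatant used as enzyme source (both DDAH isoforms). [14C]L-NMMA 1 µmol/L added, 1 h at 37 °C; stopped with neutral-pH Dowex resin binding unmetabolized L-NMMA. [14C]citrulline counted by scintillation. Screening at 1 mM or 100 µM; IC50 determined for actives.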

Rattus norvegicus [2] = species: Rattus norvegicus; experiment: Inhibition of [14C]-L-NMMA (1 umol/L) binding to dimethylarginine dimethylaminohydrolase of rat kidney homogenate 100 uM; summary of the method: as §1
Rattus norvegicus [3] = species: Rattus norvegicus; experiment: Inhibition of [14C]-L-NMMA (1 umol/L) binding to dimethylarginine dimethylaminohydrolase of rat kidney homogenate at 1 mM; summary of the method: as §1

IC50 [1] [µM] | inhibition (Rattus norvegicus [2]) [%] | inhibition (Rattus norvegicus [3]) [%] | SMILES
20 | 83 | – | COCC/N=C(/N)NCCC[C@H](N)C(=O)OC
189 | – | 90 | COCC/N=C(\N)NCC[C@H](N)C(=O)O
300 | – | 100 | CC/N=C(\N)NCC[C@H](N)C(=O)O
111 | 64 | – | CCCOC(=O)[C@@H](N)CC/N=C(\N)NCCOC
325 | – | 85 | CN(C)C(=N)NCC[C@H](N)C(=O)O
189 | 30 | – | COCCN/C(N)=N/CC[C@H](N)C(=O)OC(C)C
22 | 100 | – | COCCNC(=N)NCCC[C@H](N)C(=O)O
1510 | – | 48 | C/N=C(\N)NCC[C@H](N)C(=O)O
301 | – | 97 | CC(C)OCC/N=C(\N)NCC[C@H](N)C(=O)O
264 | – | 74 | N/C(=N\CC[C@H](N)C(=O)O)N1CCCCC1
